Compound activity (PubChem)
An excerpt weighted towards active compounds, which were near 3.1% of everything screened.
KCNQ1 act: potentiators or activators of human KCNQ1 potassium channel; P51787; CHO-K1 KCNQ1, thallium flux FluxOR fluorescence; active compounds read high; B-score at 10 µM; 310,000 compounds, 0.35% hits; AID 2648;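 active = fluorescence ratio B-score, a plate-corrected score, at least three library SD, with initial intensity B-score within 5 SD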
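Schedule – 37 °C overnight plating, 90-min dark dye load, 20-min compound pretreatment · System – stable KCNQ1 CHO-K1 line · Probe or stimulus – thallium- and potassium-containing depolarizing buffer · Measured by – kinetic FluxOR fluorescence, 10 s baseline plus 110 s post-stimulus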
hERG protect: shields human hERG channel from block by proarrhythmic agents. CHO-hERG, FluxOR thallium flux, dofetilide IC70 present. activation (rescue from dofetilide block), less the hit threshold, % at 10 µM. 310,000 compounds, 0.51% hits;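 active = activation above the mean of controls blocked by dofetilide plus 5 SD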;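 note: thallium influx through hERG after potassium depolarization seen as dye fluorescence rise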
KCNQ1 block: blocks the human KCNQ1 potassium channel | CHO-K1 KCNQ1, FluxOR thallium flux fluorescence; active compounds read high | B-score at 10 µM | 310,000 compounds, 1.3% hits | AID 2642;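 active = compounds whose thallium flux B-score, printed positive for inhibition, exceeds three library SD while starting fluorescence stays within three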;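 note: channel opened by potassium depolarization with thallium stimulus after 20 min compound exposure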
KCNK3 block: human KCNK3 channel inhibition, primary screen; O14649; CHO-KCNK3 thallium flux, FluxOR fluorescence; active compounds read low; B-score at 10 µM; 340,000 compounds, 0.84% hits; AID 602410;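 active = B-score under library mean minus 4 SD, starting fluorescence ratio at most library mean plus 5 SD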;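 note: more negative B-score means stronger inhibition of thallium flux through KCNK3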
KCNK9 block: blocks the human KCNK9 two-pore domain potassium channel. Q9NPC2. HEK293 KCNK9, FluxOR thallium flux fluorescence; active compounds read low. B-score at 10 µM. 310,000 compounds, 1.2% hits. AID 488922;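 active = ratio B-score over 3 SD below the library mean, with starting fluorescence within 5 SD of its mean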;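 note: negative B-score means less thallium flux so channel inhibition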
Target sequence (Q9NPC2 whole entry, looked up, the tested form may be a part): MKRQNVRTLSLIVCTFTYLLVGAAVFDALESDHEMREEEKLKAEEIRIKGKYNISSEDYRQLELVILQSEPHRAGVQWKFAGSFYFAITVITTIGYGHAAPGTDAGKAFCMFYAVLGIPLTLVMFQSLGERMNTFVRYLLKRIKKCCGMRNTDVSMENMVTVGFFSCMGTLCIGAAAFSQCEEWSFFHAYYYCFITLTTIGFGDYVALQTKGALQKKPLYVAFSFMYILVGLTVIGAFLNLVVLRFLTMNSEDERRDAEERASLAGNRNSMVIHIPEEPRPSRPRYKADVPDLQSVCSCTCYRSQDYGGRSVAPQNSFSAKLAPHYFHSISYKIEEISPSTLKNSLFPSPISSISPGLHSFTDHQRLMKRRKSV
KCNK3 inh conf: human KCNK3 channel inhibition, confirmation assay | shares compounds with KCNK3 block | AID 651638 | CHO-KCNK3 thallium flux, FluxOR fluorescence; 0% buffer, 100% carvedilol maximal block | ratio percent of control, % at 10 µM | 2,400 compounds, 99% hits;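 active = ratio percent of control, averaged over triplicates, above buffer control mean plus 5 SD, cut at about 64% in these data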;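 note: ratio is the fluorescence rise from min to max over baseline after thallium stimulus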
KCNK3 uninduced: counter-screen for KCNK3 inhibitors: effect in non-induced cells; shares compounds with KCNK3 block; non-induced KCNK3 parental cells, FluxOR thallium flux; active compounds read low; thallium flux ratio (lower = more inhibition) at 10 µM; 2,400 compounds, 40% hits; AID 651747;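 active = thallium flux ratio, averaged over three wells, more than 5 SD below the buffer control mean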;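 note: host cells are CHO cells without KCNK3 induction; ratio is peak minus trough fluorescence over baseline then normalized to buffer controls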
Active calls of the source: *; i = inactive; x = not tested or not shown.

SMILES	KCNQ1 act	hERG protect	KCNQ1 block	KCNK3 block	KCNK9 block	KCNK3 inh conf	KCNK3 uninduced
COCCN(C(=O)COC(=O)CNC(=O)c1ccc(C)cc1)c1c(N)n(Cc2ccccc2)c(=O)[nH]c1=O	x	x	x	i	x	x	x
CC(Cl)C(=O)NN=C(c1ccccc1)c1ccccc1 (stereo not drawn)	i	-13	i	-8.9*	i	94*	i
Cc1ccc(C(=O)NC(=S)N(C)Cc2ccccc2)cc1	i	-2	i	i	i	x	x
N#CC1=C(N)Oc2ccc3ccc(O)cc3c2C1c1cccnc1 (stereo not drawn)	i	-4	i	i	i	x	x
C=CCN(CC=C)c1ncnc2[nH]ncc12	x	x	x	i	x	x	x
CCOC(=O)c1c(C)oc2ccc(OCc3cc(C(=O)OC)oc3C)cc12	i	-4	i	-10*	i	103*	0.16*
Oc1ccccc1/C=N/Nc1cccc2cccnc12	i	-9	i	-11*	i	98*	i
CC(C)(C)n1nnnc1C(c1cccnc1)N1CCN(c2cccc(C(F)(F)F)c2)CC1 (stereo not drawn)	i	-7	i	-10*	i	77*	i
COCCn1c(SCC(=O)NCc2ccc(F)cc2)nc2ccccc21	i	-5	i	i	i	x	x
CC(C)CCn1c(=O)c2ccccc2n2c(CCl)nnc12	i	-11	i	i	i	x	x
CC(C)(C)C1CCC(C(=O)OCC(=O)N2CCOCC2)CC1 (stereo not drawn)	i	-3	i	i	i	x	x
CCCCNC(=S)Nc1ccc(OC)nc1	i	-7	i	i	i	x	x
COc1ccc(/C=C/c2c(-c3ccc(OC)cc3)sc3cc(OC)c(OC)cc23)cc1	x	x	x	i	x	x	x
S=C(NCCc1ccccn1)Nc1ccc(Cl)c(Cl)c1	i	-6	i	i	i	x	x
N#Cc1cc2c(nc1SCC(O)CS(=O)(=O)Cc1ccc(Cl)cc1)CCCC2 (stereo not drawn)	i	-3	i	-11*	i	109*	0.15*
CC(=O)c1cccc(NC(=O)Nc2ccc3c(c2)OCO3)c1	i	-14	i	i	i	x	x
CSc1ccc(CNC(=O)CCn2ccc3cc(S(=O)(=O)N4CCCC4)ccc32)cc1	i	-5	i	-9.9*	i	119*	0.16*
COc1ccc(-c2csc3nc(-c4cccnc4)nc(Cl)c23)cc1OC	i	-15	i	-8.7*	i	101*	0.15*
Cc1cc(C)nc(SCC(=O)Nc2ncc(Cc3cccc(Cl)c3Cl)s2)n1	i	-11	i	i	i	x	x
Cc1ccccc1N1CCN(S(=O)(=O)c2ccccc2)CC1	i	-7	i	i	i	x	x
CSc1cccc(NC(=O)N2CCCC(CNS(=O)(=O)Cc3ccccc3)C2)c1 (stereo not drawn)	i	-12	i	i	i	x	x
Cc1ccc(-c2cc(C(=O)N3CCCCC3)c3ccccc3n2)cc1C	i	-16	i	-8.9*	i	85*	0.15*
O=C(Nc1ccc(OCC(=O)N2CCOCC2)cc1)c1ccccc1F	i	-5	i	i	i	x	x
CCN(C(=O)C1CCCN(c2ncnc3c2nc2n3CCCCC2)C1)c1cccc(Cl)c1 (stereo not drawn)	i	-17	i	-12*	i	89*	i
CC1CCCN(C(=O)COC(=O)Cc2c(F)cccc2Cl)C1 (stereo not drawn)	i	-4	i	i	i	x	x
SMILES	KCNQ1 act	hERG protect	KCNQ1 block	KCNK3 block	KCNK9 block	KCNK3 inh conf	KCNK3 uninduced
CCN1CCSc2ccc(C(=O)NCc3ccccc3Br)cc21	i	-15	i	-9.7*	i	104*	0.15*
CN1CCSc2ccc(C(=O)NCc3cccc(Br)c3)cc21	i	-14	i	-14*	i	120*	0.16*
CSc1cccc(N2CC(C(=O)N(CC(C)C)c3c(N)n(Cc4ccccc4)c(=O)[nH]c3=O)CC2=O)c1 (stereo not drawn)	i	-14	i	i	i	x	x
COCc1cc(N2CCOCC2)nc(-c2ccccc2)n1	i	-4	i	i	i	x	x
C/C(=N\Nc1cc(C(F)(F)F)ccc1Cl)c1ccncc1	i	-5	i	-9.7*	i	110*	i
CCOc1ccc(-c2cccc(NC(=O)c3ccc(Br)o3)c2)nn1	i	-4	i	-12*	i	98*	i
CC(OC(=O)c1cccc(S(=O)(=O)N(C)C)c1)C(=O)NCc1ccc2c(c1)OCO2 (stereo not drawn)	i	-7	i	i	i	x	x
CCCSc1ncnc2[nH]ncc12	x	x	x	i	x	x	x
CC1CCN(C(=O)c2ccc(-c3ccccc3Cl)o2)CC1	i	-20	i	-9.2*	i	123*	0.14*
CN(Cc1ccno1)Cc1cn(C)nc1-c1ccc(Oc2ccccc2)cc1	i	-18	i	-10*	i	91*	i
Cc1cc(C)c(NC(=O)/C(=C/c2ccco2)c2ccccc2)c(C)c1	i	-3	i	-9*	i	108*	i
Cc1cc(C(=O)CSc2nc(N)cc(N)n2)c(C)n1CC1CCCO1 (stereo not drawn)	x	x	x	i	x	x	x
CCc1nc2ccc(C(=O)NCCc3ccc(OC)cc3)cc2nc1CC	i	-8	i	i	i	x	x
CC(C)NC(=O)c1cccc(Cn2cc(Cl)cn2)c1	i	-1	i	i	i	x	x
NC(=O)CSc1nc2cc(Cl)ccc2c(=O)n1C1CCCCC1	i	-3	i	-10*	i	95*	i
O=C(NN=C1CCCCCCC1)c1ccc2ccccc2n1	i	-28	i	i	i	x	x
CN(Cc1cccc([N+](=O)[O-])c1)Cc1cccc2ccccc12	i	-5	6*	-11*	-6.8*	114*	0.15*
CCOC(=O)c1ccccc1NC(=O)C(C)Oc1ccccc1 (stereo not drawn)	i	-9	i	-10*	i	78*	i
Cc1ccc(N2CCN(c3ncccc3[N+](=O)[O-])CC2)c(C)c1	i	-5	i	-8.8*	i	108*	0.15*
C/C(=N\OC(=O)NC(C)C)c1sc(-c2ccccc2)nc1C	i	-8	i	i	i	x	x
